Assay results as given in ChEMBL document CHEMBL1134528, “Heterocycle-containing retinoids. Discovery of a novel isoxazole arotinoid possessing potent apoptotic activity in multidrug and drug-induced apoptosis-resistant cells” (J Med Chem, 2001).

How the values were obtained:
HL-60 [1] = experiment: In vitro inhibition of HL60 cell proliferation; assay type: functional, cell-based; conditions: Homo sapiens
HL-60 [2] = experiment: In vitro apoptotic activity in HL60 cells; assay type: functional, cell-based; conditions: Homo sapiens
How it was run: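 HL60 cells (2 × 10^5 per well, RPMI 1640 + 10% FCS) given increasing drug concentrations for 48 h; apoptosis scored morphologically under fluorescence microscopy after acridine orange/ethidium bromide labelling (chromatin condensation, apoptotic bodies), also by propidium iodide hypotonic-citrate flow cytometry as pre-G0G1 events; AC50 = concentration giving apoptosis in 50% of cells.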

HL-60 [3] = experiment: Effect on monocyte associated antigen CD14 expression in differentiating HL-60 cells; assay type: functional, Homo sapiens
How it was run: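 HL60 cells (2 × 10^5) exposed to each retinoid for 6 days; differentiation scored by May Grunwald-Giemsa-stained cytospin morphology and two-colour direct immunofluorescence flow cytometry with FITC anti-human CD14 and PE anti-human CD11c mouse monoclonals, isotype antibodies as negative controls; value is % antigen-positive cells. Growth in RPMI 1640, 10% FCS, 37 °C, 5% CO2.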

SW 962 [4] = experiment: (§1) Percentage efficacy for Beta RARE transactivation in SW962 cells; assay type: functional, Homo sapiens; set-up: concentration or dose not given beside the values
How it was run: (§2)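 SW962 vulvar carcinoma cells (L15 medium, 10% FBS with <8 nM vitamin A) stably carrying RARE-tk-CAT reporter with endogenous receptors, treated 24 h in DMSO; CAT measured by ELISA, normalised to protein, triplicates; fold induction vs DMSO control. Efficacy = fold induction at highest concentration (10 µM) divided by that of 10 µM 9-cis-RA, ×100.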

SW 962 [5] = experiment: Potency against beta RARE transactivation in SW962 cells; assay type: functional, Homo sapiens
How it was run: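 Stably transfected SW962 RARE-tk-CAT reporter line treated 24 h with 10^-9 to 10^-5 M compound in DMSO, DMSO vehicle control; CAT protein by ELISA normalised to extract protein, triplicate treatments averaged to give fold RARE induction; EC50, the concentration for half-maximal activation, read from dose–response curves.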

HL-60 [6] = experiment: Inhibition of retinoic acid resistant HL60R cell proliferation; assay type: functional, cell-based; conditions: Homo sapiens
How it was run: (§3)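 Cells at 2 × 10^5 per well in 1 mL complete medium were exposed to increasing concentrations of each drug for 48 h. Viable cells were counted on a hemocytometer with trypan blue exclusion and expressed as percent of control proliferation. IC50 is the concentration giving 50% growth inhibition.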

K562 [7] = experiment: Inhibition of retinoic acid resistant K562 cell proliferation; assay type: functional, cell-based; conditions: Homo sapiens; how it was run: as §3
HuT78 [8] = experiment: Apoptotic activity in retinoic acid resistant HUT78 cell lines; assay type: functional, cell-based; conditions: Homo sapiens
How it was run: (§4)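 Cells were exposed to increasing drug concentrations for 48 h. Apoptosis was scored by fluorescence microscopy after acridine orange/ethidium bromide staining, with chromatin condensation and apoptotic bodies marking apoptotic cells and uniform ethidium staining marking necrosis. AC50 is the concentration inducing apoptosis in 50% of cells.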

HuT78 [9] = experiment: Inhibition of retinoic acid resistant HUT78 cell proliferation; assay type: functional, cell-based; conditions: Homo sapiens; how it was run: as §3
HL-60 [10] = experiment: Apoptotic activity in retinoic acid resistant HL60R cells; assay type: functional, cell-based; conditions: Homo sapiens; how it was run: as §4
K562 [11] = experiment: Apoptotic activity in retinoic acid resistant K562 cells; assay type: functional, cell-based; conditions: Homo sapiens; how it was run: as §4
SW 962 [12] = experiment: as §1; assay type: functional, Homo sapiens; how it was run: as §2

`CC1(C)CCC(C)(C)c2cc(C3=NOC(c4ccc(C(=O)O)cc4)C3)ccc21` (configuration not stated) was tested, and the IC50 (HL-60 [1]) was 68 µM, the AC50 (HL-60 [2]) was > 100 µM and the Activity (HL-60 [3]) was 42.8%. The Efficacy (SW 962 [4]) was 46.5% and the Potency (SW 962 [5]) was 2.86 µM.
For `CC1(C)CCC(C)(C)c2cc(-c3cc(-c4ccc(C(=O)O)cc4)no3)ccc21`, the IC50 (HL-60 [1]) was 1 µM, the IC50 (HL-60 [6]) was 1.4 µM and the IC50 (K562 [7]) was 2.3 µM. It also gave an AC50 (HuT78 [8]) of 1.5 µM, an IC50 (HuT78 [9]) of 0.8 µM and an AC50 (HL-60 [2]) of 5 µM. The Efficacy (SW 962 [4]) was 97.6%, the Potency (SW 962 [5]) was 10 µM and the AC50 (HL-60 [10]) was 4.2 µM. It also gave an AC50 (K562 [11]) of 4.8 µM.
For `CC1(C)CCC(C)(C)c2cc(C3CC(c4ccc(C(=O)O)cc4)=NO3)ccc21` (configuration not stated), the IC50 (HL-60 [1]) was 75 µM, the AC50 (HL-60 [2]) was > 100 µM and the Activity (HL-60 [3]) was 32.5%. For the same compound, the Efficacy (SW 962 [4]) was 26.3% and the Potency (SW 962 [5]) was 0.961 µM.
`CC1(C)CCC(C)(C)c2cc(CNc3ccc(C(=O)O)cc3)ccc21` showed an IC50 (HL-60 [1]) of 40 µM, an AC50 (HL-60 [2]) of 70 µM and an Efficacy (SW 962 [4]) of 64.5%. The Potency (SW 962 [5]) was 0.671 µM.
In the case of `CC1(C)CCC(C)(C)c2cc(CNc3ccccc3C(=O)O)ccc21`, the IC50 (HL-60 [1]) is reported as 49 µM and the AC50 (HL-60 [2]) is reported as 88 µM.
`CC1(C)CCC(C)(C)c2cc(COc3ccc(C(=O)O)cc3)ccc21` was tested, and the IC50 (HL-60 [1]) was > 100 µM and the AC50 (HL-60 [2]) was > 100 µM.
Compound `CC1(C)CCC(C)(C)c2cc(CNc3cccc(C(=O)O)c3)ccc21` has an IC50 (HL-60 [1]) of 60 µM and an AC50 (HL-60 [2]) of 99 µM.
In the case of `CN(Cc1ccc2c(c1)C(C)(C)CCC2(C)C)c1ccc(C(=O)O)cc1`, the IC50 (HL-60 [1]) is reported as 58 µM and the AC50 (HL-60 [2]) is reported as 95 µM.
With `CC1(C)CCC(C)(C)c2cc(-c3cc(-c4ccc(C(=O)O)cc4)on3)ccc21` the IC50 (HL-60 [1]) was 80 µM, the AC50 (HL-60 [2]) was > 100 µM and the Activity (HL-60 [3]) was 38.6%. The Efficacy (SW 962 [4]) was 48% and the Potency (SW 962 [5]) was 0.129 µM.
Work on `CC1=C(/C=C/C(C)=C\C=C\C(C)=C\C(=O)O)C(C)(C)CCC1` [ALITRETINOIN] yielded an Efficacy (SW 962 [12]) of 100% and a Potency (SW 962 [5]) of 0.0169 µM.
With `CC1=C(/C=C/C(C)=C/C=C/C(C)=C/C(=O)O)C(C)(C)CCC1` [TRETINOIN] the IC50 (HL-60 [1]) was 18 µM, the AC50 (HL-60 [2]) was > 100 µM and the Activity (HL-60 [3]) was 0%.
